Data: ChEMBL document CHEMBL1137942, “Design, synthesis, and biological activity of novel, potent, and selective (benzoylaminomethyl)thiophene sulfonamide inhibitors of c-Jun-N-terminal kinase” (J Med Chem, 2004)

Key:
[1] = molecular target: 3-phosphoinositide-dependent protein kinase 1 (Homo sapiens) (UniProt O15530); test: Percentage activity of human PDK1 in the presence of 10 uM of compound and 10 uM of ATP in comparison with control
[2] = molecular target: Serine/threonine-protein kinase N2 (Homo sapiens) (UniProt Q16513); test: Percentage activity of human PRK2 in the presence of 10 uM of compound and 10 uM of ATP in comparison with control
[3] = molecular target: Ribosomal protein S6 kinase alpha-5 (Homo sapiens) (UniProt O75582); test: Percentage activity of human MSK1 in the presence of 10 uM of compound and 10 uM of ATP in comparison with control
[4] = molecular target: Protein kinase C epsilon type (Homo sapiens) (UniProt Q02156); test: Percentage activity of human PKC epsilon in the presence of 10 uM of compound and 10 uM of ATP in comparison with control
[5] = molecular target: Protein kinase C iota type (Homo sapiens) (UniProt P41743); test: Percentage activity of human PKC iota in the presence of 10 uM of compound and 10 uM of ATP in comparison with control
[6] = molecular target: RAF proto-oncogene serine/threonine-protein kinase (Homo sapiens) (UniProt P04049); test: Percentage activity of human c-RAF in the presence of 10 uM of compound and 10 uM of ATP in comparison with control
[7] = molecular target: Tyrosine-protein kinase SYK (Homo sapiens) (UniProt P43405); test: Percentage activity of human Syk in the presence of 10 uM of compound and 10 uM of ATP in comparison with control
[8] = molecular target: Ribosomal protein S6 kinase alpha-1 (Homo sapiens) (UniProt Q15418); test: Percentage activity of human Rsk1 in the presence of 10 uM of compound and 10 uM of ATP in comparison with control
Ribosomal protein S6 kinase alpha-1 (Homo sapiens), sequence (Q15418 whole entry): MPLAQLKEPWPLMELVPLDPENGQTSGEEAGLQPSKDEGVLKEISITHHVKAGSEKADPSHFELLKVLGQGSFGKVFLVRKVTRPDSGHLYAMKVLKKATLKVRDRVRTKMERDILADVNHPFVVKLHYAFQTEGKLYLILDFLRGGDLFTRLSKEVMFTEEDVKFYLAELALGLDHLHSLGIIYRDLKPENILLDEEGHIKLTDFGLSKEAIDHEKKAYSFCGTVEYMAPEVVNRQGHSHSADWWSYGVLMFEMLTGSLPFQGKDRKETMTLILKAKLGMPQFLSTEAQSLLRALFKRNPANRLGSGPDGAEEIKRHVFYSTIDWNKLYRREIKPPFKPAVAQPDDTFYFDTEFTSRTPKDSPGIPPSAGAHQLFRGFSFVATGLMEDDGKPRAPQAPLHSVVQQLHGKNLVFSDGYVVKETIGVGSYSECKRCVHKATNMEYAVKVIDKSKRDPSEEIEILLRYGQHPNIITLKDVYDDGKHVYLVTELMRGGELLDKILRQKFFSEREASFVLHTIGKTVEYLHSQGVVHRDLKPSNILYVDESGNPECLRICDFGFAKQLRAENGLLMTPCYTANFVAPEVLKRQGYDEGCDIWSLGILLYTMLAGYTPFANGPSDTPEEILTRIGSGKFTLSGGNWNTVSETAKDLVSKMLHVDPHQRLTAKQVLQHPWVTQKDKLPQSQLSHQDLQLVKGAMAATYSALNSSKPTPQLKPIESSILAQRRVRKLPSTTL

[9] = molecular target: Mitogen-activated protein kinase 9 (Homo sapiens, UniProt P45984); test: Inhibition of human JNK2
Method in brief: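 Radiometric SPA kinase assay: 0.5 µg recombinant preactivated GST-JNK2, 1 µg biotinylated GST-c-Jun, and 2 µM [33P]γ-ATP (2 nCi/µL). Buffer was 50 mM Tris-HCl pH 8.0, 10 mM MgCl2, 1 mM DTT and 100 µM NaVO4, with or without inhibitor, 120 min at rt. Stopped with streptavidin SPA beads, 5 mM EDTA, 0.1% Triton X-100 and 50 µM ATP in PBS; 60 min. Beads were centrifuged, washed, and counted by scintillation.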

[10] = molecular target: Protein kinase C eta type (Homo sapiens) (UniProt P24723); test: Percentage activity of human PKC eta in the presence of 10 uM of compound and 10 uM of ATP in comparison with control
Protein kinase C eta type (Homo sapiens), sequence (P24723 whole entry): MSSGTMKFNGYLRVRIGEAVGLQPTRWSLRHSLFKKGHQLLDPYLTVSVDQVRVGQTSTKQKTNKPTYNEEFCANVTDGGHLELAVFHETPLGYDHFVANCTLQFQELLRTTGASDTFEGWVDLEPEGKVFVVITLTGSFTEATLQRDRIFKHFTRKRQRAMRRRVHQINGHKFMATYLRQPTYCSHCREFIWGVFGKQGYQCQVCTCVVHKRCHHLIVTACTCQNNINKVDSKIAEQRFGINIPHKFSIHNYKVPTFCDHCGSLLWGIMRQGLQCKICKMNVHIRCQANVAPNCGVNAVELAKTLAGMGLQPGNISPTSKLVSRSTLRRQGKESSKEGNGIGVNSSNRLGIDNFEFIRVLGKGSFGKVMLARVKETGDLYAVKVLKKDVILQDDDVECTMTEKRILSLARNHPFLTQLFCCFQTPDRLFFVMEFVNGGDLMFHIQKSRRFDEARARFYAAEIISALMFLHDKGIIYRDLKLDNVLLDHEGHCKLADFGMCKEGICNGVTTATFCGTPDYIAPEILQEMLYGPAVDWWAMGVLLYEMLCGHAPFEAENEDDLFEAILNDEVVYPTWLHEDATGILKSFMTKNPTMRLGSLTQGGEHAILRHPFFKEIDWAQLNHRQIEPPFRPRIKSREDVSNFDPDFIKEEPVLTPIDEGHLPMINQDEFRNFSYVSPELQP

[11] = molecular target: Mitogen-activated protein kinase 1 (Homo sapiens) (UniProt P28482); test: Percentage activity of human MAPK1 in the presence of 10 uM of compound and 10 uM of ATP in comparison with control
Mitogen-activated protein kinase 1 (Homo sapiens), sequence (P28482 whole entry): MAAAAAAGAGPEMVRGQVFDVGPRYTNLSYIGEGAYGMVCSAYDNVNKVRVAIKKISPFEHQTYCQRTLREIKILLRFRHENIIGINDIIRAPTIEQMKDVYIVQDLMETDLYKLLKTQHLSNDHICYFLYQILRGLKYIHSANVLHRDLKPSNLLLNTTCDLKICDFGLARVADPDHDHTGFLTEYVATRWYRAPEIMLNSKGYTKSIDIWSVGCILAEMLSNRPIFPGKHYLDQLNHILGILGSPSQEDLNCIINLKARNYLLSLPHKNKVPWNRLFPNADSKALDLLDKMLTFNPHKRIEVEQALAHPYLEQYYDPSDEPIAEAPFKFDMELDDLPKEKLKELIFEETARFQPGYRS

[12] = molecular target: Tyrosine-protein kinase Fyn (Homo sapiens) (UniProt P06241); test: Percentage activity of human Fyn in the presence of 10 uM of compound and 10 uM of ATP in comparison with control
[13] = molecular target: Tyrosine-protein kinase ABL1 (Mus musculus) (UniProt P00520); test: Percentage activity of mouse Abl in the presence of 10 uM of compound and 10 uM of ATP in comparison with control
Tyrosine-protein kinase ABL1 (Mus musculus), sequence (P00520 whole entry): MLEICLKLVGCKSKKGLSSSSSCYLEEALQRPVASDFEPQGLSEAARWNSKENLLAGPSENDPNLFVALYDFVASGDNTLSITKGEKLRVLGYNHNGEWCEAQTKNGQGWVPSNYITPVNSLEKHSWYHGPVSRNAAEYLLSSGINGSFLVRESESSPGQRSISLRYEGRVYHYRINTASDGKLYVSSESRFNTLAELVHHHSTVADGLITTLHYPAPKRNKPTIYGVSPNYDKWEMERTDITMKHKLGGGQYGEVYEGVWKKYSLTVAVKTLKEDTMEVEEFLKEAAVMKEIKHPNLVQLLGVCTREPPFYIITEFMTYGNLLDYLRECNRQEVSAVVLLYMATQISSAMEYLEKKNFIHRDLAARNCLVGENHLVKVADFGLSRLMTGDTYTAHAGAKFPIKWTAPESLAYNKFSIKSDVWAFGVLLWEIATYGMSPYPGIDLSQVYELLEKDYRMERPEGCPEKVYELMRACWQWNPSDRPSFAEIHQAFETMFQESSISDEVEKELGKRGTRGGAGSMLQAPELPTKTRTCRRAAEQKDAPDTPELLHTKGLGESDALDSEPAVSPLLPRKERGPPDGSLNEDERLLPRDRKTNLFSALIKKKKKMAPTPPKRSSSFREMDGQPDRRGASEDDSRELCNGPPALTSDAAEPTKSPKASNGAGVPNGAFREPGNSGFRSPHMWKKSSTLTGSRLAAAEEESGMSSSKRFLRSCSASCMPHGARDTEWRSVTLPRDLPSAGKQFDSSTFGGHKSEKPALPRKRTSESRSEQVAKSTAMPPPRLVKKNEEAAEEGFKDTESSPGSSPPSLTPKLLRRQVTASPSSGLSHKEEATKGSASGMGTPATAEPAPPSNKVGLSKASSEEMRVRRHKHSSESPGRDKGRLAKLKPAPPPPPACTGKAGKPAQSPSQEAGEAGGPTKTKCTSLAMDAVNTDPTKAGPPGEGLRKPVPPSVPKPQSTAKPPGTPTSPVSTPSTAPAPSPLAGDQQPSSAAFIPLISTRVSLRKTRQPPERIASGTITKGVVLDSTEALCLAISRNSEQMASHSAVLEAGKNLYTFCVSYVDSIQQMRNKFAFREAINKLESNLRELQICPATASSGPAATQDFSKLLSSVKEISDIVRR

[14] = molecular target: Tyrosine-protein kinase Blk (Mus musculus) (UniProt P16277); test: Percentage activity of mouse Blk in the presence of 10 uM of compound and 10 uM of ATP in comparison with control
Tyrosine-protein kinase Blk (Mus musculus), sequence (P16277 whole entry): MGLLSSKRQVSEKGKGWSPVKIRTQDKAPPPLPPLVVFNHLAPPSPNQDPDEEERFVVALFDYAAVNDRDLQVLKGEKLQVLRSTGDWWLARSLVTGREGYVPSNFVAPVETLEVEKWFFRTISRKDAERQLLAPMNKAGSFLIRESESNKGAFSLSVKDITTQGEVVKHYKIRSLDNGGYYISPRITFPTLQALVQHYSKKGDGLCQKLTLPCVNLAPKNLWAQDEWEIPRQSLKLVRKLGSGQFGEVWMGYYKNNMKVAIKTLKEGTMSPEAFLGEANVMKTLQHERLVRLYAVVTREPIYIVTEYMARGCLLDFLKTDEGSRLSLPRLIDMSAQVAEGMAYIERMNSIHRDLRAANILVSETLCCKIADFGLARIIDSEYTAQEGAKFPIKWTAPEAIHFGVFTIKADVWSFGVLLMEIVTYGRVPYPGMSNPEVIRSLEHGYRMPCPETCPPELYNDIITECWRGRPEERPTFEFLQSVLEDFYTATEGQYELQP

[15] = molecular target: Tyrosine-protein kinase ABL2 (Mus musculus) (UniProt Q4JIM5); test: Percentage activity of mouse Arg in the presence of 10 uM of compound and 10 uM of ATP in comparison with control
[16] = molecular target: Platelet-derived growth factor receptor (Homo sapiens) (UniProt P09619+P16234); test: Percentage activity of human PDGFR alpha in the presence of 10 uM of compound and 10 uM of ATP in comparison with control; type: protein-complex assay
[17] = molecular target: Receptor-type tyrosine-protein kinase FLT3 (Homo sapiens) (UniProt P36888); test: Percentage activity of human Flt3 in the presence of 10 uM of compound and 10 uM of ATP in comparison with control
Receptor-type tyrosine-protein kinase FLT3 (Homo sapiens), sequence (P36888 whole entry): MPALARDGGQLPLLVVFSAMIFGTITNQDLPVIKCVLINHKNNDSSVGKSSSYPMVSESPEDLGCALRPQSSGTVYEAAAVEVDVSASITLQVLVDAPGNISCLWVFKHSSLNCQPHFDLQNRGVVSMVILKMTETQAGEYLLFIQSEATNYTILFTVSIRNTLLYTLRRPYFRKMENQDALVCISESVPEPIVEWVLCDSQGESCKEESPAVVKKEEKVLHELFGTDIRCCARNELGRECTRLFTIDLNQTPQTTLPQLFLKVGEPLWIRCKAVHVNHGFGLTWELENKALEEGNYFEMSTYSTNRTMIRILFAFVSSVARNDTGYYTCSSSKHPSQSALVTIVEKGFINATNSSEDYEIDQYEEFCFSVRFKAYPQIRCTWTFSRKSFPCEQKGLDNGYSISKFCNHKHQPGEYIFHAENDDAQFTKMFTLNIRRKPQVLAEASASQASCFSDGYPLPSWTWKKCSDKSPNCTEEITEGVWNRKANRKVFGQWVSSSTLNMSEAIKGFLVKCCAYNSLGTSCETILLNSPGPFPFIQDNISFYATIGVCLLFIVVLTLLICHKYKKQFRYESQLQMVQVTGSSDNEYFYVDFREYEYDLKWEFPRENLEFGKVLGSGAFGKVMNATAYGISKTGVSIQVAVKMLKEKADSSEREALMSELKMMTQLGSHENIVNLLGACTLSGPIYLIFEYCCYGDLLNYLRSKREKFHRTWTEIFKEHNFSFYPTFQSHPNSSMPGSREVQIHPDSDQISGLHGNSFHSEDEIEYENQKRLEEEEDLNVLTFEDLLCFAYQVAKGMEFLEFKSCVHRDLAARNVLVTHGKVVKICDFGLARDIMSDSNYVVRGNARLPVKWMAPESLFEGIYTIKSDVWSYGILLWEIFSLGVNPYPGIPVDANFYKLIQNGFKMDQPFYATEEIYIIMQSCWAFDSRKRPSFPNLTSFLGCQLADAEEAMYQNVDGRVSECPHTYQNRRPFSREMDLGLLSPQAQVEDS

[18] = molecular target: Serine/threonine-protein kinase Chk1 (Homo sapiens) (UniProt O14757); test: Percentage activity of human CHK1 in the presence of 10 uM of compound and 10 uM of ATP in comparison with control
[19] = molecular target: Tyrosine-protein kinase Yes (Homo sapiens) (UniProt P07947); test: Percentage activity of human Yes in the presence of 10 uM of compound and 10 uM of ATP in comparison with control
[20] = molecular target: Cytoplasmic tyrosine-protein kinase BMX (Homo sapiens) (UniProt P51813); test: Percentage activity of human Bmx in the presence of 10uM of compound and 10uM of ATP in comparison with control
SCG [21] = test: Cell activity of JNK inhibitors in neuronal apoptosis assay in SCG cells, percentage rescued neurons at 10uM compound concentration after 48 hours; type: functional, Rattus norvegicus
Method in brief: (§1)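 They were cultured in Leibowitz medium with 5% rat serum, 0.75 µg/mL NGF 7S and arabinosine C 10^-5 M. On day 4, medium was switched to 10 µg/mL anti-NGF antibody without NGF or AraC, with inhibitor in 1% DMSO. After 24 h, cells were refed initial medium minus AraC. After another 24 h, viability was read by MTT (0.5 mg/mL, 30 min, 37 °C), OD 590 nm.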

SCG [22] = test: Cell activity of JNK inhibitors in neuronal apoptosis assay in SCG cells, percentage rescued neurons at 3 uM compound concentration after 48 hours; type: functional, Rattus norvegicus; method in brief: as §1
Saccharomyces cerevisiae = test: Percentage activity of yeast CK1 in the presence of 10 uM of compound and 10 uM of ATP in comparison with control
[23] = molecular target: Mitogen-activated protein kinase 11 (Homo sapiens) (UniProt Q15759); test: Percentage activity of human SAPK2b in the presence of 10 uM of compound and 10 uM of ATP in comparison with control
Mitogen-activated protein kinase 11 (Homo sapiens), sequence (Q15759 whole entry): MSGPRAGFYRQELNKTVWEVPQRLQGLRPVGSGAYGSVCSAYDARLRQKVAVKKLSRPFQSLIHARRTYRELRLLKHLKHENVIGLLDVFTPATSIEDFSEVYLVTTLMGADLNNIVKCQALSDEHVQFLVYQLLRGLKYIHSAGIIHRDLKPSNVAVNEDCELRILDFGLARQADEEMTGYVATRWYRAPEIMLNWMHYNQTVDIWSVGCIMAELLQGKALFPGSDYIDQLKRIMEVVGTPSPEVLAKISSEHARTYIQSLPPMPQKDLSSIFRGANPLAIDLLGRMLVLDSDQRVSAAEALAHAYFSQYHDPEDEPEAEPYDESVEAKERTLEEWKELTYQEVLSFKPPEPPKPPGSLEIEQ

[24] = molecular target: Insulin receptor (Homo sapiens) (UniProt P06213); test: Percentage activity of human IR in the presence of 10 uM of compound and 10 uM of ATP in comparison with control
[25] = molecular target: Mitogen-activated protein kinase 9, JNK2 (Homo sapiens) (UniProt P45984); test: Percentage activity of human JNK2a2 in the presence of 10 uM of compound and 10 uM of ATP in comparison with control

Molecule `O=C(NCc1ccc(S(=O)(=O)N2CCC(n3nnc4ccccc43)CC2)s1)c1ccc(Cl)cc1` has an Activity [1] of 98%, an Activity [2] of 92% and an Activity [3] of 86%. The Activity [4] was 95%, the Activity [5] was 99% and the Activity [6] was 93%. It also gave an Activity [7] of 75%, an Activity [8] of 93% and an IC50 [9] of 650 nM. It also gave an Activity [10] of 100%, an Activity [11] of 97% and an Activity [12] of 46%. The Activity [13] was 80%, the Activity [14] was 78% and the Activity [15] was 91%. The Activity [16] was 103%, the Activity [17] was 78% and the Activity [18] was 130%. The Activity [19] was 61%, the Activity [20] was 88% and the Rescued neurons (SCG [21]) was 56%. The Rescued neurons (SCG [22]) was 25.2%, the Activity (Saccharomyces cerevisiae) was 85% and the Activity [23] was 100%. For the same molecule, the Activity [24] was 103% and the Activity [25] was 16%.
